Results: ChEMBL document CHEMBL2062493, “Synthesis and evaluation of [¹¹C]Cimbi-806 as a potential PET ligand for 5-HT₇ receptor imaging” (Bioorg Med Chem, 2012)

Columns and labels:
[1] = Lipophilicity, log D of the compound at pH 7.4 by HPLC analysis; type: physicochemical; details: buffer
Outline: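 Measured by RP-HPLC on a C8 column at 37 °C with 50:50 25 mM sodium phosphate pH 7.4/MeOH at 2 mL/min and UV detection at 254 nm. LogD was derived from log retention factor via a calibration line of reference compounds with known logD.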

[2] = Displacement of [3H]SB269970 from 5HT7R in Danish Landrace pig brain section after 2 hrs by autoradiography; parameters: species or system Sus scrofa
Outline: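 Pig brain sections incubated 2 h with [3H]SB-269970 plus varying competitor in 50 mM Tris–HCl pH 7.4. Washes were 3 × 5 min in ice-cold buffer, then a dip in ice-cold water. Sections were dried and exposed to tritium-sensitive plates for 14 days. Specific binding (total minus non-specific) was plotted against competitor concentration.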

[3] = Drug uptake in Danish Landrace pig cerebellum at 468+/-31 MBq, iv after 20 mins by PET scanning; type: ADME, organism-based, Sus scrofa; details: in vivo
Outline: (§1)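 Images were co-registered to an MRI atlas of the pig brain. Striatum was the mean of caudate and putamen, thalamus the mean of lateral and medial thalamus, and each region left/right averaged. Uptake is expressed as SUV (kBq/mL normalized to injected dose per kg). For the blocking condition, SB-269970 was infused at 0.5–1.0 mg/kg/h from 30 min before the second scan.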

[4] = Drug uptake in Danish Landrace pig cerebellum at 468+/-31 MBq, iv up to 20 mins by PET scanning; type: ADME, organism-based, Sus scrofa; details: in vivo; outline: as §1
Plasma [5] = test: Drug metabolism in Danish Landrace pig plasma at 468+/-31 MBq, iv; type: ADME, Sus scrofa
Outline: (§2)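 Blood was drawn at 2.5–90 min and centrifuged; plasma was filtered 0.45 µm and analysed for parent and radiometabolites by column-switching HPLC with online radioactivity detection. For the blocking condition, SB-269970 was infused at 0.5–1.0 mg/kg/h from 30 min before the second scan and continued throughout it.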

[6] = Drug uptake in Danish Landrace pig striatum at 468+/-31 MBq, iv up to 20 mins by PET scanning; type: ADME, organism-based, Sus scrofa; details: in vivo; outline: as §1
[7] = Drug uptake in Danish Landrace pig striatum pre-treated with SB269970 at 468+/-31 MBq, iv administered 30 mins post SB269970-treatment measured up to 20 mins by PET scanning; type: ADME, organism-based, Sus scrofa; details: in vivo; outline: as §1
[8] = Drug uptake in Danish Landrace pig thalamus at 468+/-31 MBq, iv after 20 mins by PET scanning; type: ADME, organism-based, Sus scrofa; details: in vivo; outline: as §1
Plasma [9] = test: Drug metabolism in Danish Landrace pig plasma pre-treated with SB269970 at 468+/-31 MBq, iv administered 30 mins post SB269970-treatment measured upto 90 mins; type: ADME, organism-based, Sus scrofa; details: in vivo; outline: as §2
[10] = Drug uptake in Danish Landrace pig cerebellum pre-treated with SB269970 at 468+/-31 MBq, iv administered 30 mins post SB269970-treatment measured up to 20 mins by PET scanning; type: ADME, organism-based, Sus scrofa; details: in vivo; outline: as §1
[11] = Drug uptake in Danish Landrace pig striatum at 468+/-31 MBq, iv after 20 mins by PET scanning; type: ADME, organism-based, Sus scrofa; details: in vivo; outline: as §1
[12] = Drug uptake in Danish Landrace pig thalamus pre-treated with SB269970 at 468+/-31 MBq, iv administered 30 mins post SB269970-treatment measured up to 20 mins by PET scanning; type: ADME, organism-based, Sus scrofa; details: in vivo; outline: as §1
[13] = Free fraction in Danish Landrace pig plasma at 5 MBq after 3 hrs by equilibrium dialysis; type: ADME, cell-free, Sus scrofa
[14] = Drug uptake in Danish Landrace pig thalamus at 468+/-31 MBq, iv up to 20 mins by PET scanning; type: ADME, organism-based, Sus scrofa; details: in vivo; outline: as §1

| Structure (SMILES) | logD [1] | Ki [2] | Drug uptake [3] | Drug uptake [4] | Drug metabolism (Plasma [5]) | Drug uptake [6] | Drug uptake [7] | Drug uptake [8] | Drug metabolism (Plasma [9]) | Drug uptake [10] | Drug uptake [11] | Drug uptake [12] | fraction unbound at 3 h, 5 MBq [13] | Drug uptake [14] |
| --- | --- | --- | --- | --- | --- | --- | --- | --- | --- | --- | --- | --- | --- | --- |
| COc1cccc(OC)c1-c1cccc(CCN(C)C)c1 | 4.4 | 8.82 nM |  |  |  |  |  |  |  |  |  |  |  |  |
| COc1cccc(OC)c1-c1cccc(CCN(C)[11CH3])c1 |  |  | Not Active | Active | Active | Active | Not Active | Not Active | Active | Not Active | Not Active | Not Active | 0.235 | Active |
